Data reported in ChEMBL document CHEMBL4190234, “Design, synthesis and anticancer activity of new monastrol analogues bearing 1,3,4-oxadiazole moiety” (Eur J Med Chem, 2017).

Assays:
Format in all cases: functional
NCI-H460 = assay: Growth inhibition of human NCI-H460 cells at 10 uM incubated for 48 hrs by sulforhodamine B assay relative to control; settings: NCI-H460, 48 h, read-out: GI
Summary of the method: (§1)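 Single-dose screen at 10 μM final: cells in RPMI 1640, 5% FBS, 2 mM L-glutamine, plated 5,000–40,000/well, preincubated 24 h at 37°C, 5% CO2; drug 48 h; adherent cells fixed with 10% TCA, suspension cells with 16% TCA; SRB stain, absorbance 515 nm; percentage growth versus untreated control, with time-zero plates.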

ACHN = assay: Growth inhibition of human ACHN cells at 10 uM incubated for 48 hrs by sulforhodamine B assay relative to control; settings: read-out: GI; summary of the method: as §1
HOP-62 = assay: Growth inhibition of human HOP62 cells at 10 uM incubated for 48 hrs by sulforhodamine B assay relative to control; settings: HOP-62, 48 h, read-out: GI; summary of the method: as §1
SF-268 = assay: Growth inhibition of human SF268 cells at 10 uM incubated for 48 hrs by sulforhodamine B assay relative to control; settings: SF-268, 48 h, read-out: GI
Summary of the method: (§2)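 NCI single-dose screen: cells grown in RPMI 1640 with 5% FBS and 2 mM L-glutamine, plated at 5,000–40,000 cells/well and preincubated 24 h at 37 °C, 5% CO2. Compounds taken from DMSO stock and tested at final 10 µM for 48 h. Cells fixed with TCA, stained with 0.4% SRB, absorbance read at 515 nm. Percentage growth calculated against untreated controls; controls held DMSO at the same dilution.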

BT-549 = assay: Growth inhibition of human BT549 cells at 10 uM incubated for 48 hrs by sulforhodamine B assay relative to control; settings: BT-549, 48 h, read-out: GI; summary of the method: as §1
NCI-H322M = assay: Growth inhibition of human NCI-H322M cells at 10 uM incubated for 48 hrs by sulforhodamine B assay relative to control; settings: read-out: GI; summary of the method: as §1
IGROV-1 = assay: Growth inhibition of human IGROV1 cells at 10 uM incubated for 48 hrs by sulforhodamine B assay relative to control; settings: IGROV-1, 48 h, read-out: GI; summary of the method: as §1
A498 = assay: Growth inhibition of human A498 cells at 10 uM incubated for 48 hrs by sulforhodamine B assay relative to control; settings: A498, 48 h, read-out: GI; summary of the method: as §1
786-0 = assay: Growth inhibition of human 786-0 cells at 10 uM incubated for 48 hrs by sulforhodamine B assay relative to control; settings: 786-0, 48 h, read-out: GI; summary of the method: as §1
T47D = assay: Growth inhibition of human T47D cells at 10 uM incubated for 48 hrs by sulforhodamine B assay relative to control; settings: read-out: GI; summary of the method: as §2
HCT-116 = assay: Growth inhibition of human HCT116 cells at 10 uM incubated for 48 hrs by sulforhodamine B assay relative to control; settings: HCT-116, 48 h, read-out: GI; summary of the method: as §1
KM12 = assay: Growth inhibition of human KM12 cells at 10 uM incubated for 48 hrs by sulforhodamine B assay relative to control; settings: KM12, 48 h, read-out: GI; summary of the method: as §1
SK-MEL-5 = assay: Growth inhibition of human SK-MEL-5 cells at 10 uM incubated for 48 hrs by sulforhodamine B assay relative to control; settings: SK-MEL-5, 48 h, read-out: GI; summary of the method: as §2
OVCAR-4 = assay: Growth inhibition of human OVCAR4 cells at 10 uM incubated for 48 hrs by sulforhodamine B assay relative to control; settings: OVCAR-4, 48 h, read-out: GI; summary of the method: as §1
UACC-62 = assay: Growth inhibition of human UACC62 cells at 10 uM incubated for 48 hrs by sulforhodamine B assay relative to control; settings: UACC-62, 48 h, read-out: GI; summary of the method: as §2
MDA-MB-231 = assay: Growth inhibition of human MDA-MB-231 cells at 10 uM incubated for 48 hrs by sulforhodamine B assay relative to control; settings: MDA-MB-231, 48 h, read-out: GI; summary of the method: as §1
NCI-H522 = assay: Growth inhibition of human NCI-H522 cells at 10 uM incubated for 48 hrs by sulforhodamine B assay relative to control; settings: NCI-H522, 48 h, read-out: GI; summary of the method: as §1
NCI/ADR-RES = assay: Growth inhibition of human NCI/ADR-RES cells at 10 uM incubated for 48 hrs by sulforhodamine B assay relative to control; settings: read-out: GI; summary of the method: as §1
SK-OV-3 = assay: Growth inhibition of human SKOV3 cells at 10 uM incubated for 48 hrs by sulforhodamine B assay relative to control; settings: SK-OV-3, 48 h, read-out: GI; summary of the method: as §2
HCT-15 = assay: Growth inhibition of human HCT15 cells at 10 uM incubated for 48 hrs by sulforhodamine B assay relative to control; settings: HCT-15, 48 h, read-out: GI; summary of the method: as §1
HL-60(TB) = assay: Growth inhibition of human HL-60(TB) cells at 10 uM incubated for 48 hrs by sulforhodamine B assay relative to control; settings: HL-60, 48 h, read-out: GI
Summary of the method: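 Single dose of 10 µM in the NCI ~60-line panel. Cells grown in RPMI 1640 with 5% FBS and 2 mM L-glutamine, plated and pre-incubated 24 h, then exposed 48 h at 37°C under 5% CO2. Suspension cells fixed with TCA (16% final) and stained with sulforhodamine B, A515 read. Reported as percent growth versus untreated control and as GI%.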

OVCAR-3 = assay: Growth inhibition of human OVCAR3 cells at 10 uM incubated for 48 hrs by sulforhodamine B assay relative to control; settings: OVCAR-3, 48 h, read-out: GI; summary of the method: as §1
SR = assay: Growth inhibition of human SR cells at 10 uM incubated for 48 hrs by sulforhodamine B assay relative to control; settings: read-out: GI; summary of the method: as §2
MCF7 = assay: Growth inhibition of human MCF7 cells at 10 uM incubated for 48 hrs by sulforhodamine B assay relative to control; settings: MCF7, 48 h, read-out: GI; summary of the method: as §1
SF-539 = assay: Growth inhibition of human SF539 cells at 10 uM incubated for 48 hrs by sulforhodamine B assay relative to control; settings: SF-539, 48 h, read-out: GI; summary of the method: as §2
MDA-MB-468 = assay: Growth inhibition of human MDA-MB-468 cells at 10 uM incubated for 48 hrs by sulforhodamine B assay relative to control; settings: MDA-MB-468, 48 h, read-out: GI; summary of the method: as §1
SNB-75 = assay: Growth inhibition of human SNB75 cells at 10 uM incubated for 48 hrs by sulforhodamine B assay relative to control; settings: SNB-75, 48 h, read-out: GI; summary of the method: as §2
SN12C = assay: Growth inhibition of human SN12C cells at 10 uM incubated for 48 hrs by sulforhodamine B assay relative to control; settings: read-out: GI; summary of the method: as §2
RXF 393 = assay: Growth inhibition of human RXF393 cells at 10 uM incubated for 48 hrs by sulforhodamine B assay relative to control; settings: RXF 393, 48 h, read-out: GI; summary of the method: as §1
M14 = assay: Growth inhibition of human M14 cells at 10 uM incubated for 48 hrs by sulforhodamine B assay relative to control; settings: M14, 48 h, read-out: GI; summary of the method: as §1

| Compound | inhibition of growth at 10 µM (NCI-H460) [%] | inhibition of growth at 10 µM (ACHN) [%] | inhibition of growth at 10 µM (HOP-62) [%] | inhibition of growth at 10 µM (SF-268) [%] | inhibition of growth at 10 µM (BT-549) [%] | inhibition of growth at 10 µM (NCI-H322M) [%] | inhibition of growth at 10 µM (IGROV-1) [%] | inhibition of growth at 10 µM (A498) [%] | inhibition of growth at 10 µM (786-0) [%] | inhibition of growth at 10 µM (T47D) [%] | inhibition of growth at 10 µM (HCT-116) [%] | inhibition of growth at 10 µM (KM12) [%] | inhibition of growth at 10 µM (SK-MEL-5) [%] | inhibition of growth at 10 µM (OVCAR-4) [%] | inhibition of growth at 10 µM (UACC-62) [%] | inhibition of growth at 10 µM (MDA-MB-231) [%] | inhibition of growth at 10 µM (NCI-H522) [%] | inhibition of growth at 10 µM (NCI/ADR-RES) [%] | inhibition of growth at 10 µM (SK-OV-3) [%] | inhibition of growth at 10 µM (HCT-15) [%] | further results |
| --- | --- | --- | --- | --- | --- | --- | --- | --- | --- | --- | --- | --- | --- | --- | --- | --- | --- | --- | --- | --- | --- |
| CCOC(=O)C1=C(C)NC(SCc2nnc(-c3ccc(Cl)cc3)o2)=NC1c1ccc(F)cc1 (stereo not given) | < 10 | < 10 | < 10 | < 10 | < 10 | < 10 | 17.1 | 12.3 | 10.7 | 27.1 | 21.7 | < 10 | 12.5 | < 10 | 10.7 | < 10 | 17.5 | < 10 | < 10 | 15.8 | inhibition of growth at 10 µM (HL-60(TB)): 23.5%; inhibition of growth at 10 µM (OVCAR-3): < 10%; inhibition of growth at 10 µM (SR): 16.7%; inhibition of growth at 10 µM (MCF7): 13.3%; inhibition of growth at 10 µM (SF-539): < 10%; inhibition of growth at 10 µM (MDA-MB-468): 17.1%; inhibition of growth at 10 µM (SNB-75): < 10%; inhibition of growth at 10 µM (SN12C): < 10%; inhibition of growth at 10 µM (RXF 393): < 10%; inhibition of growth at 10 µM (M14): < 10% |
| CCOC(=O)C1=C(C)NC(SCc2nnc(-c3ccc(Cl)cc3)o2)=NC1c1ccc(Cl)cc1 (stereo not given) | 21.1 | 35.9 | < 10 | 14 | 24.7 | 17.7 | 37.7 | 19.3 | 16.6 | 50.1 | 53.8 | 30.3 | 59.1 | 30 | 50.1 | 37.3 | 31.1 | 30.1 | 17.4 | 32.4 | inhibition of growth at 10 µM (HL-60(TB)): 78.6%; inhibition of growth at 10 µM (OVCAR-3): 29.2%; inhibition of growth at 10 µM (SR): 57.1%; inhibition of growth at 10 µM (MCF7): 51%; inhibition of growth at 10 µM (SF-539): 12.3%; inhibition of growth at 10 µM (MDA-MB-468): 51%; inhibition of growth at 10 µM (SNB-75): 26.3%; inhibition of growth at 10 µM (SN12C): < 10%; inhibition of growth at 10 µM (RXF 393): 32.3%; inhibition of growth at 10 µM (M14): 30.7% |
| CCOC(=O)C1=C(C)NC(SCc2nnc(-c3ccc(Cl)cc3)o2)=NC1c1ccc(Cl)cc1Cl (stereo not given) | 40.8 | 42.3 | 17.5 | 26.7 | 10.3 | 21.1 | 56.1 | 22.3 | 34.8 | 52.6 | 71.2 | 36.6 | 19.7 | 47.3 | 48.4 | 58.3 | 49.8 | 45.4 | < 10 | 44.7 | inhibition of growth at 10 µM (HL-60(TB)): 106%; inhibition of growth at 10 µM (OVCAR-3): 37.2%; inhibition of growth at 10 µM (SR): 62.1%; inhibition of growth at 10 µM (MCF7): 68%; inhibition of growth at 10 µM (SF-539): 13.6%; inhibition of growth at 10 µM (MDA-MB-468): 11.6%; inhibition of growth at 10 µM (SNB-75): 15.9%; inhibition of growth at 10 µM (SN12C): 34.6%; inhibition of growth at 10 µM (RXF 393): 56.6%; inhibition of growth at 10 µM (M14): 34.8% |
| CCOC(=O)C1=C(C)NC(SCc2nnc(-c3ccc(C)cc3)o2)=NC1c1ccc(F)cc1 (stereo not given) | < 10 | 19 | < 10 | < 10 | 12.8 | 10.3 | 13.9 | < 10 | 20.2 | 32.6 | 18.6 | < 10 | 14.5 | < 10 | 17.1 | 14.7 | 22.4 | < 10 | < 10 | 11.3 | inhibition of growth at 10 µM (HL-60(TB)): 25.2%; inhibition of growth at 10 µM (OVCAR-3): < 10%; inhibition of growth at 10 µM (SR): 26.5%; inhibition of growth at 10 µM (MCF7): 14%; inhibition of growth at 10 µM (SF-539): < 10%; inhibition of growth at 10 µM (MDA-MB-468): 18.1%; inhibition of growth at 10 µM (SNB-75): 13.8%; inhibition of growth at 10 µM (SN12C): 19.9%; inhibition of growth at 10 µM (RXF 393): < 10%; inhibition of growth at 10 µM (M14): < 10% |
| CCOC(=O)C1=C(C)NC(SCc2nnc(-c3ccc(Cl)cc3)o2)=NC1c1ccccc1 (stereo not given) | < 10 | < 10 | 27.8 | < 10 | 42.7 | < 10 | < 10 | < 10 | 31.4 | 53.8 | 36.8 | 10.3 | < 10 | < 10 | 34.9 | < 10 | 54.1 | < 10 | 25.6 | 21.8 | inhibition of growth at 10 µM (HL-60(TB)): 38%; inhibition of growth at 10 µM (OVCAR-3): < 10%; inhibition of growth at 10 µM (SR): 24.9%; inhibition of growth at 10 µM (MCF7): 18.2%; inhibition of growth at 10 µM (SF-539): < 10%; inhibition of growth at 10 µM (MDA-MB-468): 14.7%; inhibition of growth at 10 µM (SNB-75): < 10%; inhibition of growth at 10 µM (SN12C): 14.8%; inhibition of growth at 10 µM (RXF 393): < 10%; inhibition of growth at 10 µM (M14): 19.5% |
